Source: ChEMBL document CHEMBL3797175, “Discovery of 6-(difluoro(6-(4-fluorophenyl)-[1,2,4]triazolo[4,3-b][1,2,4]triazin-3-yl)methyl)quinoline as a highly potent and selective c-Met inhibitor” (Eur J Med Chem, 2016)
The source made the active and inactive calls. The rule behind the calls is not given here.

Legend:
[1] = Selectivity ratio of IC50 for human MGC803 cells to IC50 for mouse BAF3 cells expressing TPR-MET; type: ADME, cell-based
In short: (§1)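 Both IC50s in each ratio come from one proliferation assay. Cells were seeded and exposed the next day to a range of concentrations for 72 h, then read by SRB or MTT. IC50s were fitted by four-parameter concentration–response, with each concentration at least in triplicate and at least 2 experiments. BaF3/TPR-Met is murine pre-B BaF3 transfected with TPR-MET and puromycin-selected.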

MKN-45 = assay: Antitumor activity against human MKN45 cells xenografted in po dosed athymic nude mouse assessed as tumor growth inhibition administered bid for 21 days measured twice a week during compound dosing; type: functional, organism-based
In short: (§2)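 Nude mice bearing s.c. tumours. Cells were first grown s.c. to 700–800 mm³, then 1.5 mm³ fragments were transplanted s.c. into the right flank. Mice were randomised at 100–200 mm³ (n=6 treated, n=12 vehicle) and dosed orally twice daily for 21 days. Caliper measurement twice weekly; TV = length×width²/2. TGI taken on the final day versus vehicle; Student's t test.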

[2] = biological target: T1, Hepatocyte growth factor receptor (Homo sapiens, UniProt P08581); assay: Inhibition of c-Met in human EBC1 cells assessed as reduction in AKT phosphorylation at Serine 473 at 10 nM after 1 hr by Western blot analysis; type: cell-based
In short: (§3)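 EBC-1 or MKN45 cells treated with compound 1 h at 37 °C without HGF, then lysed in 1× SDS sample buffer. Lysates run on 10% SDS-PAGE and transferred to nitrocellulose. Probed with antibodies to c-Met, phospho-c-Met, phospho-ERK1/2, phospho-AKT, AKT and GAPDH, then HRP secondary. ECL detection.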

[3] = biological target: T1, Hepatocyte growth factor receptor; assay: Inhibition of c-Met phosphorylation at Tyrosine 1234 in human MKN45 cells at 10 nM after 1 hr by Western blot analysis; type: cell-based; conditions: MKN-45; in short: as §3
[4] = Selectivity ratio of IC50 for human Bel7404 cells to IC50 for human MKN45 cells; type: ADME, cell-based; in short: as §1
[5] = Selectivity ratio of IC50 for human Calu3 cells to IC50 for human EBC1 cells; type: ADME, cell-based; conditions: calu-3; in short: as §1
[6] = biological target: Tyrosine-protein kinase Mer (Homo sapiens) (UniProt Q12866); conditions: 1000 nM
[7] = Selectivity ratio of IC50 for human NCI-H460 cells to IC50 for human MKN45 cells; type: ADME, cell-based; in short: as §1
[8] = Antiproliferative activity against human SPCA1 cells after 72 hrs by SRB or MTT assay; type: functional, cell-based; conditions: SPCA1, 72 h
In short: (§4)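 Cells seeded, exposed next day to a range of concentrations for 72 h. Growth read by sulforhodamine B or MTT. IC50 from four-parameter concentration-response fit. Each concentration tested at least in triplicate, with at least 2 experiments.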

[9] = Selectivity ratio of IC50 for human Bel7404 cells to IC50 for human EBC1 cells; type: ADME, cell-based; in short: as §1
[10] = biological target: ALK tyrosine kinase receptor (Homo sapiens) (UniProt Q9UM73); assay: Inhibition of recombinant ALK (unknown origin) using poly (Glu, Tyr) 4:1 as substrate at 1000 nM incubated for 60 mins by ELISA relative to control
In short: (§5)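 Recombinant tyrosine kinases assayed on wells precoated with poly(Glu,Tyr)4:1 (20 µg/mL). ATP 10 µmol/L in HEPES pH 7.4 buffer with MgCl2, MnCl2, Na3VO4 and DTT; compound in 1% DMSO, 1% DMSO as control. Reaction 60 min at 37 °C. Phosphotyrosine detected with PY99 and HRP anti-mouse, o-phenylenediamine, A490. Inhibition % relative to control; two experiments.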

[11] = Selectivity ratio of IC50 for human NCI-H226 cells to IC50 for human EBC1 cells; type: ADME, cell-based; in short: as §1
[12] = biological target: Proto-oncogene tyrosine-protein kinase receptor Ret (Homo sapiens) (UniProt P07949); assay: Inhibition of recombinant RET (unknown origin) using poly (Glu, Tyr) 4:1 as substrate at 1000 nM incubated for 60 mins by ELISA relative to control; in short: as §5
[13] = biological target: TPR/MET fusion protein (Mus musculus) (UniProt P16056+F6ZDS4); assay: Inhibition of TPR-MET in mouse BAF3 cells assessed as reduction in ERK phosphorylation at Tyrosine 204 at 10 nM after 1 hr by Western blot analysis; type: cell-based
In short: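 BaF3 stably expressing TPR-MET (puromycin-selected), grown with IL-3-conditioned medium. Treated 1 h at 37 °C, lysed in SDS sample buffer. 10% SDS-PAGE and immunoblot for phospho-c-Met, phospho-ERK1/2, phospho-AKT and totals; ECL detection.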

[14] = Selectivity ratio of IC50 for human AGS cells to IC50 for human EBC1 cells; type: ADME, cell-based; in short: as §1
786-0 = assay: Antiproliferative activity against human 786-0 cells after 72 hrs by SRB or MTT assay; type: functional, cell-based; conditions: 786-0, 72 h; in short: as §4
[15] = Selectivity ratio of IC50 for human NCI-H358 cells to IC50 for mouse BAF3 cells expressing TPR-MET; type: ADME, cell-based; in short: as §1
[16] = Selectivity ratio of IC50 for human 786-0 cells to IC50 for human MKN45 cells; type: ADME, cell-based; conditions: mkn-45; in short: as §1
[17] = Antiproliferative activity against human NCI-HCC827 cells after 72 hrs by SRB or MTT assay; type: functional, cell-based; conditions: HCC827, 72 h; in short: as §4
NCI-H358 = assay: Antiproliferative activity against human NCI-H358 cells after 72 hrs by SRB or MTT assay; type: functional, cell-based; conditions: NCI-H358, 72 h; in short: as §4
[18] = biological target: Ephrin type-B receptor 2 (Homo sapiens) (UniProt P29323); assay: Inhibition of recombinant EPHB2 (unknown origin) using poly (Glu, Tyr) 4:1 as substrate at 1000 nM incubated for 60 mins by ELISA relative to control; in short: as §5
[19] = Antitumor activity against human MKN45 cells xenografted in athymic nude mouse assessed as tumor growth inhibition at 25 mg/kg, po bid for 21 days measured twice a week during compound dosing relative to control; type: functional; conditions: MKN-45, po, 504 h, read-out: TGI; in short: as §2
[20] = biological target: T1, Hepatocyte growth factor receptor; assay: Inhibition of c-Met in HGF stimulated human U87MG cells assessed as reduction in ERK phosphorylation at Threonine 202 at 10 nM after 1 hr by Western blot analysis; type: cell-based; conditions: U-87MG ATCC
In short: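 U87MG cells serum-starved 24 h, treated 1 h at 37 °C, then stimulated with HGF 100 ng/mL for 15 min. Lysed in SDS buffer, run on 10% SDS-PAGE and immunoblotted for phospho-ERK1/2 and phospho-AKT; ECL detection.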

[21] = biological target: Tyrosine-protein kinase Mer (Homo sapiens, UniProt Q12866); assay: Inhibition of recombinant c-Mer (unknown origin) using poly (Glu, Tyr) 4:1 as substrate incubated for 60 mins by ELISA
[22] = biological target: Platelet-derived growth factor receptor alpha (Homo sapiens) (UniProt P16234); assay: Inhibition of recombinant PDGFRalpha (unknown origin) using poly (Glu, Tyr) 4:1 as substrate at 1000 nM incubated for 60 mins by ELISA relative to control; in short: as §5
[23] = Selectivity ratio of IC50 for human NCI-H358 cells to IC50 for human EBC1 cells; type: ADME, cell-based; in short: as §1
[24] = Antiproliferative activity against human HCT116 cells after 72 hrs by SRB or MTT assay; type: functional, cell-based; conditions: HCT-116, 72 h; in short: as §4

T1 sequence (P08581 whole entry): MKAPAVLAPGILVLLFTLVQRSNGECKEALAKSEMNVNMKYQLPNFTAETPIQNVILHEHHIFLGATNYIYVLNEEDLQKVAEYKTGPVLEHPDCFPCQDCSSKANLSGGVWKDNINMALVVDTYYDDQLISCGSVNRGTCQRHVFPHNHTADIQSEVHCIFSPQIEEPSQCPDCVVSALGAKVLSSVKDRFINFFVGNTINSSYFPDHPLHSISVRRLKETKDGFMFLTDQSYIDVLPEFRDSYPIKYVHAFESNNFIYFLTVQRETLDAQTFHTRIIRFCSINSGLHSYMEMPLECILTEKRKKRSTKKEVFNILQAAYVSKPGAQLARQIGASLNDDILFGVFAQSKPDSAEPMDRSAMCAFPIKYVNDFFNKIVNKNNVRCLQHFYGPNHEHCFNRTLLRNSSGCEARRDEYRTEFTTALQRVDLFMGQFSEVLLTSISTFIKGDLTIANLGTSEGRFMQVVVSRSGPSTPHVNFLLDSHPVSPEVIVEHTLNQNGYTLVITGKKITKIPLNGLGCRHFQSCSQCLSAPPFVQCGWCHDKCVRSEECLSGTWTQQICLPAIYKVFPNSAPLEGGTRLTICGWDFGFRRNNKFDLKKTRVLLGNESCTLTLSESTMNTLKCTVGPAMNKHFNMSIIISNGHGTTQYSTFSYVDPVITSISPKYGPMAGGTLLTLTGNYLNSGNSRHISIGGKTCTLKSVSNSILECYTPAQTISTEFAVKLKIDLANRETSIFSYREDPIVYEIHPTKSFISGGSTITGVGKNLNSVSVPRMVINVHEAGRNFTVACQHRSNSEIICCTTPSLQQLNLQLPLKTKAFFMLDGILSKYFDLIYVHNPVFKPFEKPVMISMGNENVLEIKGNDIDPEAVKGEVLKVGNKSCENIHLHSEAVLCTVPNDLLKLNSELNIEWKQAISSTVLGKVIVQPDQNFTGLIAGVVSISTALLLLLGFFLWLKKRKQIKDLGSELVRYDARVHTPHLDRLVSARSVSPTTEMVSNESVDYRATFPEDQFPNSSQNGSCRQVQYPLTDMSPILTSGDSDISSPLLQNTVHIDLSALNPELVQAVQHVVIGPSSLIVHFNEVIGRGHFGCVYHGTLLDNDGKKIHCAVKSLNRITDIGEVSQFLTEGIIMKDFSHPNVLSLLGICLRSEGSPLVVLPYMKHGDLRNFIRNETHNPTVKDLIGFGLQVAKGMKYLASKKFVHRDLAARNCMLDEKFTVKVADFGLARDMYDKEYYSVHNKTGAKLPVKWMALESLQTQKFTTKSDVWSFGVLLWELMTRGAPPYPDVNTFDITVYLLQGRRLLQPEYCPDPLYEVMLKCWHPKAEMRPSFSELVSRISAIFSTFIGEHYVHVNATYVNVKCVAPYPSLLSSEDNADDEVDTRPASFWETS
Proto-oncogene tyrosine-protein kinase receptor Ret (Homo sapiens), sequence (P07949 whole entry, the tested form may be a part): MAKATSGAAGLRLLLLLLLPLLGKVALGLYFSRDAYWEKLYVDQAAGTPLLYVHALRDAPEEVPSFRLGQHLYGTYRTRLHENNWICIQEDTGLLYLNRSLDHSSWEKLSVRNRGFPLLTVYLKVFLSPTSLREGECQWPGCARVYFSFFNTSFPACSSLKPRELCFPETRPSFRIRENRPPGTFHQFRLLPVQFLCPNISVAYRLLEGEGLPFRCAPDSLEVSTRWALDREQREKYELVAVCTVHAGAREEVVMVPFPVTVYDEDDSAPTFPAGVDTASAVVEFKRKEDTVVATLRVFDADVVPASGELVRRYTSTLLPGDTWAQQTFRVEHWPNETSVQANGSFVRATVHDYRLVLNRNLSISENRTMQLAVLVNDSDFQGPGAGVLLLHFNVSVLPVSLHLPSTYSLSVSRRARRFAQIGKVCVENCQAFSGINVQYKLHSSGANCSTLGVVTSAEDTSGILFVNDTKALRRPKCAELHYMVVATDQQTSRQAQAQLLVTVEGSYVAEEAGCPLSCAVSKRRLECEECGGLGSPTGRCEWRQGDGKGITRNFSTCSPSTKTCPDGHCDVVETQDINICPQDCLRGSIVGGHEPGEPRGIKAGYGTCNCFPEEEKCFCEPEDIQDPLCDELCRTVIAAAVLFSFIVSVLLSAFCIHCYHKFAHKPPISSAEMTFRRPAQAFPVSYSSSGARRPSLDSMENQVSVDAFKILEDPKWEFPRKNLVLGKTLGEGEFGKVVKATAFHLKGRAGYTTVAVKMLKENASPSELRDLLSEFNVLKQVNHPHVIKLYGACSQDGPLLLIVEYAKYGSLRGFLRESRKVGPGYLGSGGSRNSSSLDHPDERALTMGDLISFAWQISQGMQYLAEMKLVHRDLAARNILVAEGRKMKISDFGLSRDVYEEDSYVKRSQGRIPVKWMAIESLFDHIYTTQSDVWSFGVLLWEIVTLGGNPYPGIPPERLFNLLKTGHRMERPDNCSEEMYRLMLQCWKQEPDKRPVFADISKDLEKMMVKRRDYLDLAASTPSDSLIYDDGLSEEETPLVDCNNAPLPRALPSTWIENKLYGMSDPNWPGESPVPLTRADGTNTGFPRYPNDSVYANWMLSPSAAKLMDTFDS
Ephrin type-B receptor 2 (Homo sapiens), sequence (P29323 whole entry): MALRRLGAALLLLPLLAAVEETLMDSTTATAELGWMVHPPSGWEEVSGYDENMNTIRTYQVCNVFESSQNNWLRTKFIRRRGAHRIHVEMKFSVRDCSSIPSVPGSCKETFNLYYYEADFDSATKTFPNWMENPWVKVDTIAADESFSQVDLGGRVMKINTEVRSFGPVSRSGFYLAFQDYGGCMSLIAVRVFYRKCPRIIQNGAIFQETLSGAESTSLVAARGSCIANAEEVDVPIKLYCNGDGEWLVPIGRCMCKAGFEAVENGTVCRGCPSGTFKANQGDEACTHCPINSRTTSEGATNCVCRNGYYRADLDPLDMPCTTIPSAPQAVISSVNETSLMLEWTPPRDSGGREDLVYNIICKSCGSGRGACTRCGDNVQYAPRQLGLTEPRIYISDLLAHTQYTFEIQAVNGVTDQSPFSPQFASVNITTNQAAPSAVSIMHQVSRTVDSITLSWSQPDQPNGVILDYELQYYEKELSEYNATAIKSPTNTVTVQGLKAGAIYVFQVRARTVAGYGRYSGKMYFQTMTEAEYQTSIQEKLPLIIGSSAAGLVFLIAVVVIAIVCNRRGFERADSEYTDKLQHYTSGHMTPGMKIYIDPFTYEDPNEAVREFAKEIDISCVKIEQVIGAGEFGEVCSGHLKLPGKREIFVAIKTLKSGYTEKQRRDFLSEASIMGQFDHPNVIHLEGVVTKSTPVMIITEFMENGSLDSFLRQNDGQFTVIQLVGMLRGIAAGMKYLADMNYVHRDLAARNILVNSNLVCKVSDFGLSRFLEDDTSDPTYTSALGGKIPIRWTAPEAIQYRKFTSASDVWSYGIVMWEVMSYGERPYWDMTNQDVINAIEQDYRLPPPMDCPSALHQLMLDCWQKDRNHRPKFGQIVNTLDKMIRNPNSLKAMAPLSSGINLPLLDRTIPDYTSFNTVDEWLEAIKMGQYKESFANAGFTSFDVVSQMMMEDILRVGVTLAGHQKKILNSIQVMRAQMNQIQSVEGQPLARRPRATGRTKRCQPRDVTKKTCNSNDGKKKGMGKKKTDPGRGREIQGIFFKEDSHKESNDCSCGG
Platelet-derived growth factor receptor alpha (Homo sapiens), sequence (P16234 whole entry): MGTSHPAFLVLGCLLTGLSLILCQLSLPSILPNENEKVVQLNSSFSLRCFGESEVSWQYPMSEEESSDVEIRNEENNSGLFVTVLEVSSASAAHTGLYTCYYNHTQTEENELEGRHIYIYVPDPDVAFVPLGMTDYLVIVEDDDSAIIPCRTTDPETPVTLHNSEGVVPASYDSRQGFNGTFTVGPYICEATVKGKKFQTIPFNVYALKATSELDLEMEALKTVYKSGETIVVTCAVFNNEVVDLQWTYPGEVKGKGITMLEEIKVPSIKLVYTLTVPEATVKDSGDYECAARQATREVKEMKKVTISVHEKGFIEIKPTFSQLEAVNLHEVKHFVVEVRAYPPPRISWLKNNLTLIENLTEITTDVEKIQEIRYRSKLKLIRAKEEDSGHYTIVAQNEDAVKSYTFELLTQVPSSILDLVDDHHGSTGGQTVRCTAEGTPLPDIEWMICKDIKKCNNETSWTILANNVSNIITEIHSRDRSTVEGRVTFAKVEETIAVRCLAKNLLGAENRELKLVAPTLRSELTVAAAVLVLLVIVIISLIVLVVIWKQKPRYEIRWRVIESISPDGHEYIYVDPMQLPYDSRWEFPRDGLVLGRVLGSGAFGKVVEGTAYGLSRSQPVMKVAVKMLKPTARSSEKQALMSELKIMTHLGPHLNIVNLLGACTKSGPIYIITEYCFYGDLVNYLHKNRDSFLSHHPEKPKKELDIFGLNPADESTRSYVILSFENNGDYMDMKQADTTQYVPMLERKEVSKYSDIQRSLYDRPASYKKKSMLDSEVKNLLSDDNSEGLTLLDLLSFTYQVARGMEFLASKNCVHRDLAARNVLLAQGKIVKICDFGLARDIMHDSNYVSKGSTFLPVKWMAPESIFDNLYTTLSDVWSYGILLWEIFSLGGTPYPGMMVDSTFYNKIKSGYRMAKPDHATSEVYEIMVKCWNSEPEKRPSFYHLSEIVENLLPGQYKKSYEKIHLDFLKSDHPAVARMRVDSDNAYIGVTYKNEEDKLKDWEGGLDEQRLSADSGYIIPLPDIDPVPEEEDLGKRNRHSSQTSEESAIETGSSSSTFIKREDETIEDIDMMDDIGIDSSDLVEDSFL

Which results are given for Fc1ccc(-c2cnc3nnc(C(F)(F)c4ccc5ncccc5c4)n3n2)cc1?
Ratio IC50 [1]: > 10000; TGI (MKN-45): Dose-dependent effect; inhibition [2]: Active; inhibition [3]: Active; Ratio IC50 [4]: 10000; Ratio IC50 [5]: > 10000; inhibition [6]: 13.5%; Ratio IC50 [7]: 10000; IC50 [8]: > 10 µM; Ratio IC50 [9]: 10000; inhibition [10]: 2.1%; Ratio IC50 [11]: > 10000; inhibition [12]: 29.9%; inhibition [13]: Active; Ratio IC50 [14]: 10000; IC50 (786-0): > 10 µM; Ratio IC50 [15]: 10000; Ratio IC50 [16]: 10000; IC50 [17]: > 10 µM; IC50 (NCI-H358): > 10 µM; inhibition [18]: 8.5%; inhibition in vivo at 25 mg/kg [19]: 96.5%; inhibition [20]: Active; IC50 [21]: > 1000 nM; inhibition [22]: 31.4%; Ratio IC50 [23]: 10000; IC50 [24]: > 10 µM
